Experimental data taken from ChEMBL document CHEMBL1126317, “2-(aminoalkyl)-5-nitropyrazolo[3,4,5-kl]acridines, a new class of anticancer agents” (1992).

Tests used:
Assay type in all cases: functional
Mus musculus [1] = test: In vivo antitumor activity of the compound(ip, 12.5 mg/kg for 5 days) against CD2F1 mice implanted intraperitoneally with P388 leukemia cells.; details: route intraperitoneal
L1210 = test: In vitro antitumor activity against L1210 leukemia cell line.; details: Mus musculus, read-out: ID50 (the source's name)
Mus musculus [2] = test: In vivo antitumor activity of the compound(ip, 12.5 mg/kg for 5 days) against CD2F1 mice implanted intraperitoneally with P388 leukemia cells; Day 30 survivors=3/6; details: route intraperitoneal
[3] = Ratio of the ID50's showing antitumor activity against HCT-8 and L1210 leukemia cell lines.
In short: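 Ratio taken as ID50 in HCT-8 cells divided by ID50 in L1210 cells, both ID50s expressed as molar concentrations.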

Mus musculus [4] = test: In vivo antitumor activity of the compound(ip, 3 mg/kg for 5 days) against CD2F1 mice implanted intraperitoneally with P388 leukemia cells.; details: route intraperitoneal
HCT-8 = test: In vitro antitumor activity against HCT-8 colon cancer cell line.; details: Homo sapiens, read-out: ID50 (the source's name)
Mus musculus [5] = test: In vivo antitumor activity of the compound(ip, 3.12 mg/kg for 5 days) against CD2F1 mice implanted intraperitoneally with P388 leukemia cells.; details: route intraperitoneal
Mus musculus [6] = test: In vivo antitumor activity of the compound(ip, 3.12 mg/kg for 5 days) against CD2F1 mice implanted intraperitoneally with P388 leukemia cells; Day 30 survivors=1/6; details: route intraperitoneal
Mus musculus [7] = test: In vivo antitumor activity of the compound(ip, 6.25 mg/kg for 5 days) against CD2F1 mice implanted intraperitoneally with P388 leukemia cells.; details: route intraperitoneal
Mus musculus [8] = test: In vivo antitumor activity of the compound(ip, 6.25 mg/kg for 5 days) against CD2F1 mice implanted intraperitoneally with P388 leukemia cells; Day 30 survivors=6/6; details: route intraperitoneal
Mus musculus [9] = test: In vivo antitumor activity of the compound(ip, 6.25 mg/kg for 5 days) against CD2F1 mice implanted intraperitoneally with P388 leukemia cells; Day 30 survivors=5/6; details: route intraperitoneal
Mus musculus [10] = test: In vivo antitumor activity of the compound(ip, 3.12 mg/kg for 5 days) against CD2F1 mice implanted intraperitoneally with P388 leukemia cells; Day 30 survivors=4/6; details: route intraperitoneal
Mus musculus [11] = test: In vivo antitumor activity of the compound(ip, 12.5 mg/kg for 5 days) against CD2F1 mice implanted intraperitoneally with P388 leukemia cells; Day 30 survivors=2/6; details: route intraperitoneal

Row | SMILES | IC50 (L1210) [nM] | Ratio [3] | IC50 (HCT-8) [nM] | further results
1 | CCN(CC)CCN1Nc2c3c(Cl)c(OC)ccc3nc3c([N+](=O)[O-])ccc1c23.CS(=O)(=O)O | 61 | – | – | T/C (Mus musculus [1]): 230%; Activity (Mus musculus [2]): 3
2 | CCN(CC)CCN1Nc2c3cc(O)ccc3nc3c([N+](=O)[O-])ccc1c23.CS(=O)(=O)O | 2 | 6.5 | 13 | T/C (Mus musculus [4]): 180%
3 | CC(=O)Oc1ccc2c(c1)-c1nn(CCN3CCCC3)c3ccc([N+](=O)[O-])c(c13)N2.CS(=O)(=O)O | 2.2 | – | – | T/C (Mus musculus [5]): 236%; Activity (Mus musculus [6]): 1
4 | CS(=O)(=O)O.O=[N+]([O-])c1ccc2c3c(c4cc(O)ccc4nc13)NN2CCNCCO | 4.8 | – | – | T/C (Mus musculus [7]): 275%; Activity (Mus musculus [8]): 6
5 | CCN(CC)CCN1Nc2c3cc(OC(=O)C(C)(C)C)ccc3nc3c([N+](=O)[O-])ccc1c23.CS(=O)(=O)O | 1 | 0.97 | 9.7 | T/C (Mus musculus [7]): 283%; Activity (Mus musculus [9]): 5
6 | CCN(CC)CCN1Nc2c3cc(OC(C)=O)ccc3nc3c([N+](=O)[O-])ccc1c23.CS(=O)(=O)O | 3.8 | 1.4 | 5.3 | T/C (Mus musculus [5]): 283%; Activity (Mus musculus [10]): 4
7 | CCN(CC)CCN1Nc2c3cc(O[Si](C)(C)C(C)(C)C)ccc3nc3c([N+](=O)[O-])ccc1c23.CS(=O)(=O)O | 1.7 | – | – | Activity (Mus musculus [11]): 2; T/C (Mus musculus [1]): 228%
